Measurements published in ChEMBL document CHEMBL2346654, “Discovery of biological evaluation of pyrazole/imidazole amides as mGlu5 receptor negative allosteric modulators” (Bioorg Med Chem Lett, 2013).

Columns and labels:
[1] = Half life in mouse liver microsomes
[2] = Half life in rat liver microsomes
[3] = biological target: T1, Metabotropic glutamate receptor 5 (Homo sapiens, UniProt P41594); assay: Negative allosteric modulation of human mGluR5 expressed in HEK293 cells assessed as calcium mobilization by FLIPR assay; format: functional, cell-based
Target sequence in this assay (P41594 whole entry): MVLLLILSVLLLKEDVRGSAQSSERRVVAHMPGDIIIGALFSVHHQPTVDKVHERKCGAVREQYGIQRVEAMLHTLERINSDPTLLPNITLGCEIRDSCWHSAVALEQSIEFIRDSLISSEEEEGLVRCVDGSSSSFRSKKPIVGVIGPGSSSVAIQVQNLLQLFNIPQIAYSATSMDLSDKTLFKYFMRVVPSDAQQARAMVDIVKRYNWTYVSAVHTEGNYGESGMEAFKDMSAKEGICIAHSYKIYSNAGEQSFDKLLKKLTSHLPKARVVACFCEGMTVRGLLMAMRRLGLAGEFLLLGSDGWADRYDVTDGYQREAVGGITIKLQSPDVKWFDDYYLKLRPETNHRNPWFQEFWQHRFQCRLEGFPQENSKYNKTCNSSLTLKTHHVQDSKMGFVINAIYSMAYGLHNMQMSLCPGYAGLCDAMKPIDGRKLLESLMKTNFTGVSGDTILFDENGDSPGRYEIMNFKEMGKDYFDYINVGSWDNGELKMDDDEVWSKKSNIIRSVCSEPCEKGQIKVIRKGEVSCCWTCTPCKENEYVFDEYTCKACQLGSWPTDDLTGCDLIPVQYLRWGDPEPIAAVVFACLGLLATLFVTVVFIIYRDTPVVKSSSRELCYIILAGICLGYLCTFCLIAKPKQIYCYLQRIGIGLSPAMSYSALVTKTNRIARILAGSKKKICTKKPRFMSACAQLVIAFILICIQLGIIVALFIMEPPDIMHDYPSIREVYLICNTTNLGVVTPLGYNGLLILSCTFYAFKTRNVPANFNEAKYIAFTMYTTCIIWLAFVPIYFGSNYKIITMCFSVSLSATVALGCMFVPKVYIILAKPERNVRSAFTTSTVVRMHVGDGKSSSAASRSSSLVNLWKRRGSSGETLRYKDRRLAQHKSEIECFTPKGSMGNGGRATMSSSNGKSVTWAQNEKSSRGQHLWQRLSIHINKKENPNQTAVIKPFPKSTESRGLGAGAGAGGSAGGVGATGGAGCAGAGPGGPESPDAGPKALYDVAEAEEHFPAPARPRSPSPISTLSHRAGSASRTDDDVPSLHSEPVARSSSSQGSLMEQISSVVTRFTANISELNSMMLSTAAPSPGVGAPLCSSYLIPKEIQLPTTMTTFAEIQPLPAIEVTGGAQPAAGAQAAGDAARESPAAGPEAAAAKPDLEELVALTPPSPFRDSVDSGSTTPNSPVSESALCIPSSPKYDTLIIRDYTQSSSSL

[4] = Half life in human liver microsomes
Mus musculus = assay: Antidepressant activity in ICR mouse assessed as decrease in immobility time at 10 mg/kg, po administered 1 hr before test measured for 4 mins following training for 2 mins by forced swimming test; format: functional; set-up: scale not given: the % may be the effect or the level left
How it was run: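 Mouse forced swim test: ICR mice dosed orally 1 h before testing; 2 min training, then immobility duration recorded over 4 min. Activity expressed as % decrease in immobility duration. Mean ± SEM, n = 8; Dunnett's multiple comparisons after one-way ANOVA (p < 0.05).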

[5] = biological target: T1, Metabotropic glutamate receptor 5; assay: Negative allosteric modulation of human mGluR5 expressed in HEK293 cells assessed as calcium mobilization at 2 uM by FLIPR assay; format: functional, cell-based
Target sequence in this assay (P41594 21-1212 limits assumed): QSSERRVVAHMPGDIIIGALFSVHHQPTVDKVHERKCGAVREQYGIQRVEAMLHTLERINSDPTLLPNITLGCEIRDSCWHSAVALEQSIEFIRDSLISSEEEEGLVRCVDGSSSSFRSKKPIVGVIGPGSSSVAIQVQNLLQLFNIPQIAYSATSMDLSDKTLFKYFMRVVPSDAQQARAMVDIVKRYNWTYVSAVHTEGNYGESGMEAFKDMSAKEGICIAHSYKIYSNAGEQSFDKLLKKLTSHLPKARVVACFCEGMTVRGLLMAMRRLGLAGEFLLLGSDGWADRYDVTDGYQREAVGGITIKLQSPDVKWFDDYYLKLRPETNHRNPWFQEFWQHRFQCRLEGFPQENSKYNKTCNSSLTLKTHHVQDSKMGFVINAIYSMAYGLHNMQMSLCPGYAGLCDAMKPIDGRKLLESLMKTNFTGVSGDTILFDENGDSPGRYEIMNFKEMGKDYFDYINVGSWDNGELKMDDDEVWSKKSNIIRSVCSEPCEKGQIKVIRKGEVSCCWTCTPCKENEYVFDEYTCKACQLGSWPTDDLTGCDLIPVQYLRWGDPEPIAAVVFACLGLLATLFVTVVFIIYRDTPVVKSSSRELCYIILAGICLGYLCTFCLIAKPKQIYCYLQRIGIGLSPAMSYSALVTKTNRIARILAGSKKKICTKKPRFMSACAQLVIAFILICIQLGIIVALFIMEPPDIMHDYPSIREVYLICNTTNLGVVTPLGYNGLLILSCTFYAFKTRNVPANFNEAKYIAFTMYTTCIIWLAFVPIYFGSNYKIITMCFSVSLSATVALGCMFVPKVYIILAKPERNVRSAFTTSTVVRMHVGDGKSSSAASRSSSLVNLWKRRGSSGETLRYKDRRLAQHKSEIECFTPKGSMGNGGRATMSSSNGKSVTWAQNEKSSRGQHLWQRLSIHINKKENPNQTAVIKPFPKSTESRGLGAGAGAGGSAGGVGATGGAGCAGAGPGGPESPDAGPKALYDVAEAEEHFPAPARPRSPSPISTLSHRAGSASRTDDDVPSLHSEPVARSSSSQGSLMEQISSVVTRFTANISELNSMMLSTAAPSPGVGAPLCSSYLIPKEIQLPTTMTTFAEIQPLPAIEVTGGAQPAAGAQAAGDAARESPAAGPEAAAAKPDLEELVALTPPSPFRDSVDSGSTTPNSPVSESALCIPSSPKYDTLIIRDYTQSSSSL

[6] = biological target: T1, Metabotropic glutamate receptor 5; assay: Negative allosteric modulation of human mGluR5 expressed in HEK293 cells assessed as calcium mobilization at 1 uM by FLIPR assay; format: functional, cell-based
Target sequence in this assay (P41594 21-1212 limits assumed): as above

Compound	half-life ([1]; microsomes)	half-life ([2]; microsomes)	IC50 [3]	half-life ([4]; microsomes)	half-life ([1]; liver microsomes)	half-life ([2]; liver microsomes)	half-life ([4]; liver microsomes)	Activity (Mus musculus)	also measured
Cc1cccc(NC(=O)c2nc(C)n(-c3ccc(Cl)cc3)c2C)n1	1.35 h	0.983 h	17.1 nM	0.9 h	–	–	–	–	–
Cc1c(C(=O)Nc2ccncc2)nn(C)c1-c1ccc(F)cc1	–	–	301 nM	–	–	–	–	–	–
Cc1cccc(NC(=O)c2nn(C)c(-c3ccncc3)c2C)n1	0.133 h	0.617 h	71 nM	0.7 h	–	–	–	–	–
Cc1cccc(NC(=O)c2c3c(nn2C)CCCC3)n1	–	–	> 1000 nM	–	–	–	–	–	–
Cc1cccc(NC(=O)c2nc(C)n(-c3ccc(F)c(Cl)c3)c2C)n1	1.17 h	1.45 h	14.5 nM	1.27 h	–	–	–	–	–
Cc1nc(C(=O)Nc2ccnc(Cl)c2)c(C)n1-c1ccc(F)cc1	5 h	1.57 h	62 nM	3.75 h	–	–	–	–	–
Cc1cccc(NC(=O)c2nn(C)c(C3CCCCC3)c2C)n1	–	–	25 nM	–	0.467 h	0.133 h	1.38 h	–	–
Cc1c(C(=O)Nc2cccc(Cl)n2)nn(C)c1-c1ccc(F)cc1	–	–	16.4 nM	–	1.93 h	1.8 h	1.92 h	12.6%	–
COc1ccc(-c2c(C)c(C(=O)Nc3cccc(C)n3)nn2C)cc1	–	–	17 nM	–	1.18 h	1.58 h	> 5 h	14.4%	–
Cc1cccc(NC(=O)c2nc(C)n(-c3ccc(C(F)(F)F)cc3)c2C)n1	> 5 h	> 5 h	46.2 nM	> 5 h	–	–	–	–	–
Cc1c(C(=O)Nc2ccc(F)cn2)nn(C)c1-c1ccc(F)cc1	0.65 h	> 5 h	10.3 nM	> 5 h	–	–	–	36.8%	–
Cc1c(C(=O)Nc2ccc(Cl)cn2)nn(C)c1-c1ccc(F)cc1	–	–	184 nM	–	0.267 h	3.65 h	> 5 h	–	–
Cc1cccc(NC(=O)c2nn(C)c(-c3cccc(Cl)c3)c2C)n1	0.533 h	0.917 h	4.7 nM	2 h	–	–	–	–	–
Cc1cccc(NC(=O)c2nn(C)c(-c3ccc(Cl)cc3)c2C)n1	–	–	3.8 nM	–	–	–	–	51.4%	–
Cc1nc(C(=O)Nc2cccc(C(F)(F)F)n2)c(C)n1-c1ccc(F)cc1	–	–	173 nM	–	2.63 h	1.2 h	3.27 h	–	–
Cc1cccc(NC(=O)c2nc(C)n(-c3ccc(Cl)c(Cl)c3)c2C)n1	–	–	5.8 nM	–	1.55 h	2.23 h	2.03 h	85.2%	–
CCCc1c(C(=O)Nc2cccc(C)n2)nn(C)c1-c1ccccc1	–	–	–	–	–	–	–	–	inhibition [5]: 37%
Cc1cccc(NC(=O)c2nn(C)c(OC3CCCCC3)c2C)n1	–	–	92 nM	–	–	–	–	–	–
Cc1csc(NC(=O)c2nn(C)c(-c3ccc(F)cc3)c2C)n1	0.75 h	1.02 h	16.4 nM	2.03 h	–	–	–	32.8%	–
Cc1cccc(NC(=O)c2nn(C)c3c2CCCC3)n1	–	–	27 nM	–	–	–	–	–	–
Cc1cccc(NC(=O)c2nn(C)c(OC3CCOCC3)c2C)n1	–	–	–	–	–	–	–	–	inhibition [6]: 11.6%
Cc1ccc(NC(=O)c2nn(C)c(-c3ccc(F)cc3)c2C)nc1	–	–	90.8 nM	–	0.217 h	1.12 h	0.433 h	–	–
COc1ccc(-n2c(C)nc(C(=O)Nc3cccc(C)n3)c2C)cc1	–	–	147 nM	–	–	–	–	–	–
Cc1cccc(NC(=O)c2nn(C)c(-c3cc(F)cc(F)c3)c2C)n1	–	–	5.3 nM	–	0.3 h	1.07 h	0.533 h	–	–
Cc1cccc(NC(=O)c2nn(C)c(-c3ccc(F)c(F)c3)c2C)n1	0.7 h	2.48 h	4.3 nM	0.767 h	–	–	–	58.8%	–
Cc1cc(NC(=O)c2nn(C)c(-c3ccc(F)cc3)c2C)ccn1	1.4 h	1.27 h	94.5 nM	1.28 h	–	–	–	–	–

Compound	half-life ([1]; microsomes)	half-life ([2]; microsomes)	IC50 [3]	half-life ([4]; microsomes)	half-life ([1]; liver microsomes)	half-life ([2]; liver microsomes)	half-life ([4]; liver microsomes)	Activity (Mus musculus)	also measured
O=C(Nc1cccc(Cl)c1)c1noc2c1CCC2	–	–	63 nM	–	–	–	–	–	–
Cc1ccnc(NC(=O)c2nn(C)c(-c3ccc(F)cc3)c2C)c1	0.167 h	1.98 h	82.3 nM	1.52 h	–	–	–	–	–
Cc1cccc(NC(=O)c2nn(C)c3ccccc23)n1	–	–	> 1000 nM	–	–	–	–	–	–
Cc1cccc(NC(=O)c2nn(C)c(-c3ccc(Cl)c(Cl)c3)c2C)n1	–	–	2.3 nM	–	3.25 h	2.47 h	1.78 h	45.8%	–
Cc1nc(NC(=O)c2nc(C)n(-c3ccc(F)cc3)c2C)ccc1F	–	–	139 nM	–	1.43 h	0.733 h	1 h	–	–
Cc1c(C(=O)Nc2cccc(C(F)(F)F)n2)nn(C)c1-c1ccc(F)cc1	–	–	130 nM	–	1.63 h	0.967 h	4.48 h	–	–
Cc1cccc(NC(=O)c2nc(C)n(-c3ccc(F)cc3)c2C)n1	0.3 h	1.77 h	13 nM	0.733 h	–	–	–	52.1%	–
Cc1cnc(NC(=O)c2nn(C)c(-c3ccc(F)cc3)c2C)s1	–	–	2700 nM	–	–	–	–	–	–
Cc1ccc(-c2c(C)c(C(=O)Nc3cccc(C)n3)nn2C)cc1	–	–	5.3 nM	–	–	–	–	30.8%	–
O=C(Nc1cc(Cl)ccc1O)c1noc2c1CCC2	–	–	373 nM	–	–	–	–	–	–
Cc1nc(C#Cc2cccnc2)cs1	–	–	–	–	–	–	–	14%	–
Cc1nc(C(=O)Nc2cccc(C#N)n2)c(C)n1-c1ccc(F)cc1	–	–	77 nM	–	–	–	–	–	–
Cc1c(C(=O)Nc2ccnc(Cl)n2)nn(C)c1-c1ccc(F)cc1	–	–	7.1 nM	–	> 5 h	> 5 h	> 5 h	31.2%	–
Cc1nc(C(=O)Nc2cccc(F)n2)c(C)n1-c1ccc(F)cc1	–	–	24.2 nM	–	0.617 h	1.13 h	1.6 h	–	–
Cc1cccc(NC(=O)c2nn(C)c(OC3CCN(C)CC3)c2C)n1	–	–	–	–	–	–	–	–	inhibition [6]: -7.7%
Cc1cccc(NC(=O)c2nn(C)c(-c3ccc(N(C)C)cc3)c2C)n1	–	–	645 nM	–	–	–	–	–	–
CCc1c(C(=O)Nc2cccc(C)n2)nn(C)c1-c1ccccc1	–	–	27 nM	–	–	–	–	–	–
Cc1c(C(=O)Nc2ccnc(Cl)c2)nn(C)c1-c1ccc(F)cc1	> 5 h	2.68 h	56.3 nM	> 5 h	–	–	–	39.1%	–
Cc1cccc(NC(=O)c2nn(C)c(-c3ccc(C(F)(F)F)cc3)c2C)n1	–	–	38 nM	–	3.23 h	> 5 h	> 5 h	18.5%	–
Cc1cccc(NC(=O)c2nn(C)c(OCC3CCCCC3)c2C)n1	–	–	1300 nM	–	–	–	–	–	–
Cc1nc(C(=O)Nc2ccc(F)cn2)c(C)n1-c1ccc(F)cc1	0.533 h	1.83 h	88.3 nM	> 5 h	–	–	–	–	–
Cc1cccc(NC(=O)c2nn(C)c(-c3ccc(F)cc3F)c2C)n1	–	–	3.7 nM	–	0.633 h	1.27 h	1.12 h	25.7%	–
Cc1c(C(=O)Nc2ccnc(F)c2)nn(C)c1-c1ccc(F)cc1	–	–	41.6 nM	–	> 5 h	1.9 h	> 5 h	15.5%	–
Cc1cccc(NC(=O)c2nn(C)c(OCc3ccc(F)cc3)c2C)n1	–	–	911 nM	–	–	–	–	–	–
Cc1c(C(=O)Nc2cc(Cl)ccn2)nn(C)c1-c1ccc(F)cc1	0.4 h	2.38 h	195 nM	2.1 h	–	–	–	–	–
Cc1nc(NC(=O)c2nn(C)c(-c3ccc(F)cc3)c2C)ccc1F	1.65 h	2.77 h	28 nM	3.55 h	–	–	–	–	–
